In brackets after ≈: the same amount, converted by molar mass.
Experiments:
Format in all cases: functional
[1] = tested on: HeLa; test: Compound was evaluated for antiviral activity against respiratory syncitial virus (long) in HeLa cell cultures (Concentration required to reduce virus-induced cytopathogenicity by 50%); settings: Homo sapiens
Method in brief: (§1)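 HeLa cultures were infected with respiratory syncytial, vesicular stomatitis, Coxsackie B4 or polio-1 virus. The antiviral end-point is 50% reduction of virus-induced cytopathogenicity. Cytotoxicity is the minimum concentration producing microscopically detectable alteration of normal cell morphology.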

[2] = Evaluation for antiviral activity against vaccinia virus in primary rabbit kidney cell cultures(PRK) (Concentration required to reduce virus-induced cytopathogenicity by 50%); settings: Oryctolagus cuniculus
[3] = tested on: Vero; test: Evaluation in Vero cell cultures for cytotoxicity that is to cause microscopically detectable alteration of normal cell morphology; settings: Chlorocebus sabaeus
Method in brief: (§2)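 Vero cultures were infected with parainfluenza-3, reovirus-1, Sindbis, Coxsackie B4 or Semliki forest virus. Values are concentrations giving 50% reduction of virus-induced cytopathogenicity, or a microscopically detectable alteration of normal cell morphology for cytotoxicity. Each is the average of two separate experiments.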

[4] = tested on: HeLa; test: Evaluation for antiviral activity against vesicular stomatitis virus in HeLa cell cultures (Concentration required to reduce virus-induced cytopathogenicity by 50%); settings: Homo sapiens; method in brief: as §1
[5] = Evaluation in PRK cell cultures for cytotoxicity that is to cause microscopically detectable alteration of normal cell morphology; settings: Oryctolagus cuniculus
[6] = Evaluation for antiviral activity against herpes simplex virus-2(Lyons) in primary rabbit kidney cell cultures(PRK) (Concentration required to reduce virus-induced cytopathogenicity by 50%); settings: Oryctolagus cuniculus
[7] = tested on: MT4; test: Inhibitory effect on the proliferation of human T-lymphocyte (MT-4); settings: read-out: ID50 (the source's name)
Method in brief: (§3)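 Proliferation assay in murine leukemia L1210, human T-lymphoblast Molt-4F and human T-lymphocyte MT-4 cells. ID50 is the dose inhibiting tumor cell proliferation by 50%, expressed in μg/mL.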

[8] = Evaluation for antiviral activity against herpes simplex virus-1(TK-) (B2006) in primary rabbit kidney cell cultures(PRK) (Concentration required to reduce virus-induced cytopathogenicity by 50%); settings: Oryctolagus cuniculus
[9] = tested on: Vero; test: Evaluation for antiviral activity against Sindbis virus in Vero cell cultures (Concentration required to reduce virus-induced cytopathogenicity by 50%); settings: Chlorocebus sabaeus; method in brief: as §2
[10] = Evaluation for antiviral activity against herpes simplex virus-1(F) in primary rabbit kidney cell cultures(PRK) (Concentration required to reduce virus-induced cytopathogenicity by 50%); settings: Oryctolagus cuniculus
[11] = tested on: L1210; test: Inhibitory effect on the proliferation of murine leukemia cells (L1210); settings: Mus musculus, read-out: ID50 (the source's name); method in brief: as §3
[12] = tested on: MOLT-4F; test: Inhibitory effect on the proliferation of human T-lymphoblast cells (Molt-4F); settings: read-out: ID50 (the source's name); method in brief: as §3
[13] = tested on: Vero; test: Evaluation for antiviral activity against forest virus in Vero cell cultures (Concentration required to reduce virus-induced cytopathogenicity by 50%); settings: Chlorocebus sabaeus; method in brief: as §2
[14] = tested on: Vero; test: Evaluation for antiviral activity against reo virus-1 in Vero cell cultures (Concentration required to reduce virus-induced cytopathogenicity by 50%); settings: Chlorocebus sabaeus; method in brief: as §2
[15] = tested on: HeLa; test: Evaluation in HeLa cell cultures for cytotoxicity that is to cause microscopically detectable alteration of normal cell morphology; settings: Homo sapiens; method in brief: as §1
[16] = tested on: Vero; test: Evaluation for antiviral activity against Coxsackie virus B4 in Vero cell cultures (Concentration required to reduce virus-induced cytopathogenicity by 50%); settings: Chlorocebus sabaeus; method in brief: as §2
[17] = Evaluated for antiviral activity against herpes simplex virus-1(KOS) in primary rabbit kidney cell cultures(PRK) (Concentration required to reduce virus-induced cytopathogenicity by 50%); settings: Oryctolagus cuniculus
[18] = Evaluation for antiviral activity against herpes simplex virus-2(196) in primary rabbit kidney cell cultures(PRK) (Concentration required to reduce virus-induced cytopathogenicity by 50%); settings: Oryctolagus cuniculus
[19] = Evaluation for antiviral activity against vesicular stomatitis virus in primary rabbit kidney cell cultures(PRK) (Concentration required to reduce virus-induced cytopathogenicity by 50%); settings: Oryctolagus cuniculus
[20] = tested on: HeLa; test: Evaluation for antiviral activity against Coxsackie virus B4 in HeLa cell cultures (Concentration required to reduce virus-induced cytopathogenicity by 50%); settings: Homo sapiens; method in brief: as §1
[21] = Evaluation for antiviral activity against herpes simplex virus-2(G) in primary rabbit kidney cell cultures(PRK) (Concentration required to reduce virus-induced cytopathogenicity by 50%); settings: Oryctolagus cuniculus
[22] = tested on: HeLa; test: Evaluation for antiviral activity against polio virus-1 in HeLa cell cultures (Concentration required to reduce virus-induced cytopathogenicity by 50%); settings: Homo sapiens; method in brief: as §1
[23] = tested on: Vero; test: Evaluation for antiviral activity against parainfluenza-3 virus in Vero cell cultures (Concentration required to reduce virus-induced cytopathogenicity by 50%); settings: Chlorocebus sabaeus; method in brief: as §2
[24] = Evaluation for antiviral activity against herpes simplex virus-1 (McIntyre) in primary rabbit kidney cell cultures(PRK) (Concentration required to reduce virus-induced cytopathogenicity by 50%); settings: Oryctolagus cuniculus
[25] = tested on: Influenza A virus; test: Concentration required to reduce influenza virus A (ishikawa) induced cytopathogenicity by 50%
Method in brief: (§4)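 Influenza A and B virus replication in MDCK cultures. Antiviral value is the concentration giving 50% reduction of virus-induced cytopathogenicity. Cytotoxicity is the concentration causing a microscopically detectable change in normal cell morphology.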

[26] = tested on: MDCK; test: Compound was evaluated in MDCK cell cultures for cytotoxicity that is to cause microscopically detectable alteration of normal cell morphology; settings: Canis lupus familiaris; method in brief: as §4
[27] = tested on: Influenza B virus; test: Concentration required to reduce influenza virus B (singapore) induced cytopathogenicity by 50%; method in brief: as §4

COc1ccc2[nH]c3c(c2c1)CCN1OCSC[C@@H](N)[C@H]31
MIC [1]: > 1.6 µg/mL
MIC [2]: > 4 µg/mL
MCC [3]: > 2.5 µg/mL
MIC [4]: > 1 µg/mL
MCC [5]: > 10 µg/mL
MIC [6]: > 4 µg/mL
IC50 [7]: 1.99 µg/mL (≈ 6.52 µM)
MIC [8]: > 4 µg/mL
MIC [9]: > 1 µg/mL
MIC [10]: > 4 µg/mL
IC50 [11]: 6.54 µg/mL (≈ 21.4 µM)
IC50 [12]: 0.94 µg/mL (≈ 3.08 µM)
MIC [13]: > 1 µg/mL
MIC [14]: > 1 µg/mL
MCC [15]: 4 µg/mL
MIC [16]: > 1 µg/mL
MIC [17]: > 4 µg/mL
MIC [18]: > 4 µg/mL
MIC [19]: > 4 µg/mL
MIC [20]: > 1 µg/mL
MIC [21]: > 4 µg/mL
MIC [22]: > 1 µg/mL
MIC [23]: > 1 µg/mL
MIC [24]: > 4 µg/mL

COc1ccc2[nH]c3c(c2c1)CCN1OCSC[C@@H](N)[C@@H]31
MIC [1]: 0.15 µg/mL (≈ 0.491 µM)
MIC [2]: 0.02 µg/mL (≈ 0.0655 µM)
MCC [3]: > 1 µg/mL
MIC [4]: 0.02 µg/mL (≈ 0.0655 µM)
MIC [25]: > 0.32 µg/mL
MCC [5]: > 1 µg/mL
MIC [6]: 0.04 µg/mL (≈ 0.131 µM)
IC50 [7]: 0.005 µg/mL (≈ 0.0164 µM)
MIC [8]: 0.04 µg/mL (≈ 0.131 µM)
MIC [9]: 0.02 µg/mL (≈ 0.0655 µM)
MIC [10]: 0.07 µg/mL (≈ 0.229 µM)
IC50 [11]: 0.005 µg/mL (≈ 0.0164 µM)
IC50 [12]: 0.0062 µg/mL (≈ 0.0203 µM)
MIC [13]: 0.07 µg/mL (≈ 0.229 µM)
MIC [14]: 0.07 µg/mL (≈ 0.229 µM)
MCC [15]: 0.4 µg/mL
MIC [16]: 0.07 µg/mL (≈ 0.229 µM)
MIC [17]: 0.045 µg/mL (≈ 0.147 µM)
MIC [18]: 0.02 µg/mL (≈ 0.0655 µM)
MIC [19]: 0.02 µg/mL (≈ 0.0655 µM)
MIC [20]: 0.02 µg/mL (≈ 0.0655 µM)
MCC [26]: 0.8 µg/mL
MIC [21]: 0.02 µg/mL (≈ 0.0655 µM)
MIC [22]: 0.02 µg/mL (≈ 0.0655 µM)
MIC [27]: > 0.32 µg/mL
MIC [24]: 0.02 µg/mL (≈ 0.0655 µM)

Cn1c2c(c3ccccc31)CCN1OCSC[C@@H](N)[C@H]21
MIC [2]: > 10 µg/mL
MCC [3]: > 40 µg/mL
MIC [4]: > 10 µg/mL
MCC [5]: 40 µg/mL
MIC [6]: > 10 µg/mL
MIC [9]: > 10 µg/mL
MIC [13]: > 10 µg/mL
MIC [14]: > 10 µg/mL
MCC [15]: > 10 µg/mL
MIC [16]: > 10 µg/mL
MIC [17]: > 10 µg/mL
MIC [19]: > 10 µg/mL
MIC [20]: > 10 µg/mL
MIC [22]: > 10 µg/mL
MIC [23]: > 10 µg/mL

O=c1[nH]c(=O)n([C@H]2C[C@H](O)[C@@H](CO)O2)cc1/C=C/Br [BRIVUDINE]
MIC [2]: 7 µg/mL (≈ 21 µM)
MCC [3]: > 400 µg/mL
MIC [4]: > 400 µg/mL
MCC [5]: > 400 µg/mL
MIC [6]: 70 µg/mL (≈ 210 µM)
MIC [8]: 150 µg/mL (≈ 450 µM)
MIC [9]: > 400 µg/mL
MIC [10]: 0.02 µg/mL (≈ 0.06 µM)
MIC [13]: > 400 µg/mL
MIC [14]: > 400 µg/mL
MCC [15]: > 400 µg/mL
MIC [16]: > 400 µg/mL
MIC [18]: 70 µg/mL (≈ 210 µM)
MIC [19]: > 200 µg/mL
MIC [20]: > 400 µg/mL
MIC [21]: 7 µg/mL (≈ 21 µM)
MIC [22]: > 400 µg/mL
MIC [23]: > 400 µg/mL
MIC [24]: 0.02 µg/mL (≈ 0.06 µM)

Nc1nccc2c1ncn2[C@@H]1C[C@H](CO)[C@@H](O)[C@H]1O [3-DEAZAARISTEROMYCIN A]
MIC [2]: 0.7 µg/mL (≈ 2.65 µM)
MCC [3]: > 400 µg/mL
MIC [4]: 2 µg/mL (≈ 7.57 µM)
MCC [5]: > 400 µg/mL
MIC [6]: > 200 µg/mL
MIC [8]: 150 µg/mL (≈ 568 µM)
MIC [9]: 20 µg/mL (≈ 75.7 µM)
MIC [10]: > 200 µg/mL
MIC [13]: > 400 µg/mL
MIC [14]: 2 µg/mL (≈ 7.57 µM)
MCC [15]: > 400 µg/mL
MIC [16]: 20 µg/mL (≈ 75.7 µM)
MIC [17]: > 200 µg/mL
MIC [18]: > 200 µg/mL
MIC [19]: 2 µg/mL (≈ 7.57 µM)
MIC [20]: > 400 µg/mL
MIC [21]: > 200 µg/mL
MIC [22]: > 400 µg/mL
MIC [23]: 2 µg/mL (≈ 7.57 µM)
MIC [24]: > 200 µg/mL

C[C@@H]1CSCON2CCc3c([nH]c4ccccc34)[C@H]12
MIC [2]: > 100 µg/mL
MCC [3]: > 100 µg/mL
MIC [4]: > 40 µg/mL
MCC [5]: > 100 µg/mL
MIC [9]: 20 µg/mL (≈ 72.9 µM)
MIC [13]: > 40 µg/mL
MIC [14]: > 40 µg/mL
MCC [15]: 40 µg/mL
MIC [16]: 20 µg/mL (≈ 72.9 µM)
MIC [17]: > 100 µg/mL
MIC [19]: > 100 µg/mL
MIC [20]: > 40 µg/mL
MIC [21]: > 100 µg/mL
MIC [22]: > 40 µg/mL
MIC [23]: > 40 µg/mL

Source: ChEMBL document CHEMBL1125540, “Antiviral and antitumor structure-activity relationship studies on tetracyclic eudistomines” (1992)
